Experimental data published in ChEMBL document CHEMBL3232904, “Discovery of novel quinoline carboxylic acid series as DGAT1 inhibitors” (Bioorg Med Chem Lett, 2014).
Values after ≈ are worked out from the molar mass of the structure shown.

How the values were obtained:
[1] = target: T1, Diacylglycerol O-acyltransferase 2 (Homo sapiens, UniProt Q96PD7); assay: Inhibition of human DGAT2
T1 sequence (Q96PD7 whole entry): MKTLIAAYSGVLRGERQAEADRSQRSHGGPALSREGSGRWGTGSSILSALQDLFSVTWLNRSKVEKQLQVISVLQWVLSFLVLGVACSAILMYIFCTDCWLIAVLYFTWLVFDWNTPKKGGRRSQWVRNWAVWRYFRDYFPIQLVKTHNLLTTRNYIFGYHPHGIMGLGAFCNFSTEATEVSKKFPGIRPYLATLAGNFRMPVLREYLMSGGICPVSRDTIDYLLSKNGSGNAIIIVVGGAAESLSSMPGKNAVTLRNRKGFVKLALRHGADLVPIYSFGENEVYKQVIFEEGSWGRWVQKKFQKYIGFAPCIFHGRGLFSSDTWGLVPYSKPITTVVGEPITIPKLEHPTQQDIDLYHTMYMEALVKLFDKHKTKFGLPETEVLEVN

[2] = Drug degradation in human plasma at 25 degC after 12 hrs; assay type: ADME, cell-free; conditions: read-out: Drug degradation
[3] = target: T2, Sterol O-acyltransferase 2 (Homo sapiens, UniProt O75908); assay: Inhibition of human ACAT2
T2 sequence (O75908 whole entry): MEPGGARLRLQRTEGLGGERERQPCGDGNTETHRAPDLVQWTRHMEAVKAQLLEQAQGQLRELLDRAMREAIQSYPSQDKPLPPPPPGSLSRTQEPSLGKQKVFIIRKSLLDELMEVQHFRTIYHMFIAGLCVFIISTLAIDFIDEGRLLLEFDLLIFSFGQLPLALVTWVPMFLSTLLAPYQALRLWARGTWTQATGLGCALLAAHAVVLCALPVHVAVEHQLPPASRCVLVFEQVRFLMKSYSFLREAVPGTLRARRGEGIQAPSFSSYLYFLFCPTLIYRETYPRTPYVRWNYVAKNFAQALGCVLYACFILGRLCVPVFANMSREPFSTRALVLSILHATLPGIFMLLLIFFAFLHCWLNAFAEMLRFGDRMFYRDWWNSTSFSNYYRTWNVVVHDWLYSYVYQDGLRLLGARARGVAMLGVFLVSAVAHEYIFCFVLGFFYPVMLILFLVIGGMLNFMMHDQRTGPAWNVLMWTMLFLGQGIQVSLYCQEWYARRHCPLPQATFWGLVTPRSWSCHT
Outline: (§1)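 IC50 values are the average of at least two independent determinations.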

[4] = target: T3, Diacylglycerol O-acyltransferase 1 (Homo sapiens, UniProt O75907); assay: Inhibition of human DGAT1
T3 sequence (O75907 whole entry): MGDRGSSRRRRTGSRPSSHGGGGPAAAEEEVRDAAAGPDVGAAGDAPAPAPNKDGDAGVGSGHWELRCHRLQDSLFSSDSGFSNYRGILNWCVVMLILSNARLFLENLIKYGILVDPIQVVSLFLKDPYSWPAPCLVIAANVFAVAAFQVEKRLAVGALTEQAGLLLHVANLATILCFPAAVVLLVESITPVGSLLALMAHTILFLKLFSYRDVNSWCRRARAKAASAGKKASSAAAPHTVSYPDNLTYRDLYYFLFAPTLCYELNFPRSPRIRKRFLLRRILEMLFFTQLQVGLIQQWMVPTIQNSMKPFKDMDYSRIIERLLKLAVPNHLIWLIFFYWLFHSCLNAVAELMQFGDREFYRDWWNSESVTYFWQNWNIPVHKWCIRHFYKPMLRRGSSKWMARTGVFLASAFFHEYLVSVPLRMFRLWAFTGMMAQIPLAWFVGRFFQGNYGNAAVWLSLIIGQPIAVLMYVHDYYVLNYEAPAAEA

Mus musculus [5] = assay: Reduction of postprandial plasma triglyceride level in C57BL/6J mouse at 10 mg/kg, po administered 15 mins prior to corn oil bolus challenge measured after 2 hrs relative to vehicle-treated control; assay type: functional; set-up: scale not given: the % may be the effect or the level left
Outline: (§2)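 Vehicle is 20% hydroxypropyl-β-cyclodextrin; compound or vehicle is given 15 min before time 0. Mice receive a 0.25 mL corn oil bolus at time 0. Terminal blood is taken by heart puncture at 120 min. Plasma TG is measured by an enzymatic colorimetric kit with absorbance read at 600 nm. Values are the mean ± SEM from eight studies, as % reduction versus vehicle.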

[6] = target: T4, Diacylglycerol O-acyltransferase 1 (Mus musculus, UniProt Q9Z2A7); assay: Inhibition of mouse DGAT1; outline: as §1
T4 sequence (Q9Z2A7 whole entry): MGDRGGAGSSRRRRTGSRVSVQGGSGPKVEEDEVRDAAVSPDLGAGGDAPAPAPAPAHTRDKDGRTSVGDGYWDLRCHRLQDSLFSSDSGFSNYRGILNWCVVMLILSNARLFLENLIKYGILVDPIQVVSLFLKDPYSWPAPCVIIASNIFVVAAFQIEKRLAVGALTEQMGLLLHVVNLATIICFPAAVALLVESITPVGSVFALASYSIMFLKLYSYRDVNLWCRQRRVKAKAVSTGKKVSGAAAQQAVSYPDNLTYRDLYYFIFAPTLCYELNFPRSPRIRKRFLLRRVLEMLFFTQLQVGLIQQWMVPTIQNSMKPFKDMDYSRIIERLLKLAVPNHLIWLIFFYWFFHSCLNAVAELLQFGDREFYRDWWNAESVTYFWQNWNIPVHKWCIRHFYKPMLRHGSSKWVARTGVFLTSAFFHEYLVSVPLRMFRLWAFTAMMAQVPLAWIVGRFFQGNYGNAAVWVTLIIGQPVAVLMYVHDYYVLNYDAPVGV

[7] = AUC in rat at 10 mg/kg, po; assay type: ADME, organism-based; set-up: dose 10 mg/kg, route oral; conditions: plasma
[8] = Permeability across human Caco2 cells; assay type: ADME, cell-based; conditions: Caco-2, read-out: permeability
[9] = Half life in rat at 10 mg/kg, po; assay type: ADME, organism-based; set-up: dose 10 mg/kg, route oral; conditions: in vivo
[10] = Clearance in human hepatocytes assessed per million cells; assay type: ADME, cell-based, Hepatocyte; conditions: read-out: CLH
[11] = Oral bioavailability in rat at 10 mg/kg; assay type: ADME, organism-based; conditions: in vivo
[12] = Clearance in rat hepatocytes assessed per million cells; assay type: ADME, cell-based, Hepatocyte; conditions: read-out: CLH
[13] = Plasma protein binding in rat; assay type: ADME, cell-free; conditions: read-out: PPB (converted)
[14] = Solubility of the compound; assay type: physicochemical
CYP1A1 = target: T5, CYP1A1 (Homo sapiens, UniProt P04798); assay: Induction of CYP1A1 (unknown origin) at 30 uM; assay type: ADME; conditions: read-out: FC
T5 sequence (P04798 whole entry): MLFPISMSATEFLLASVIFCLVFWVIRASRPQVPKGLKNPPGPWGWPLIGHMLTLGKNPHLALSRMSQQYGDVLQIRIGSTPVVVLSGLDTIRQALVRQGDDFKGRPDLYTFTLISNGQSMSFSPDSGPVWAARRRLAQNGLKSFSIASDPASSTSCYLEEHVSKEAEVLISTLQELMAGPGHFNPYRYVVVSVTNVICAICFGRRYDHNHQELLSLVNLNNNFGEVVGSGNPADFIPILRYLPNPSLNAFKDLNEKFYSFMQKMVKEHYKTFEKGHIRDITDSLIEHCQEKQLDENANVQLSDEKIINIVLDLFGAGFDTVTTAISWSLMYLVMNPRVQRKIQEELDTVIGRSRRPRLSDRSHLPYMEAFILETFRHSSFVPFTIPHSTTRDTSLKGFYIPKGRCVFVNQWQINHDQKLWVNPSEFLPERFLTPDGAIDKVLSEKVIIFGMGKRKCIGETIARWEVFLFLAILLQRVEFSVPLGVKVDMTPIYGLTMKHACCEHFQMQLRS

[15] = Metabolic stability in human plasma assessed as compound recovery at 25 degC after 6 days; assay type: ADME, cell-free; conditions: read-out: Drug recovery
[16] = Solubility of the compound at pH 7; assay type: physicochemical; conditions: buffer
[17] = target: T6, Sterol O-acyltransferase 1 (Homo sapiens, UniProt P35610); assay: Inhibition of human ACAT1; outline: as §1
T6 sequence (P35610 whole entry): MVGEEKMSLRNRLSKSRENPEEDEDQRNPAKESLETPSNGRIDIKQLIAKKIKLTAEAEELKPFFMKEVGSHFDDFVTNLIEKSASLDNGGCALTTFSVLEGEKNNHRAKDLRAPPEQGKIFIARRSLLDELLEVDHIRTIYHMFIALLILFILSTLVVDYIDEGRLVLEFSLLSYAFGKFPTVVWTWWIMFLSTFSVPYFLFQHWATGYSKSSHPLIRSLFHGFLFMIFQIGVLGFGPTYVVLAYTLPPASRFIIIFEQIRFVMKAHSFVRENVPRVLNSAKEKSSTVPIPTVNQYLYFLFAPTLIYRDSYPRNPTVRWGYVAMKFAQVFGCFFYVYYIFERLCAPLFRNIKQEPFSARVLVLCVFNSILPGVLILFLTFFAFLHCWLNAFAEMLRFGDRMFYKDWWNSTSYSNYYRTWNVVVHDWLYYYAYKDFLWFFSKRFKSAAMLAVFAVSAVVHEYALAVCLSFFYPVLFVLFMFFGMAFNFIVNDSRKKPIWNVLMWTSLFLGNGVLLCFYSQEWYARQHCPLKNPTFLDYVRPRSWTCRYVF

Mus musculus [18] = assay: Reduction of postprandial plasma triglyceride level in C57BL/6J mouse at 3 mg/kg, po administered 15 mins prior to corn oil bolus challenge measured after 2 hrs relative to vehicle-treated control; assay type: functional; set-up: scale not given: the % may be the effect or the level left; outline: as §2

Structure (SMILES)	IC50 [4] [nM]	Activity (Mus musculus [5]) [%]	IC50 [6] [nM]	AUC [7] [µM·h]	further results
O=C(O)C[C@H]1CC[C@H](c2ccc(-c3ccc4c(ccn4C(=O)Nc4ccccc4)c3)cc2)CC1	37	-45			IC50 [1]: > 50000 nM; metabolised at 12 h [2]: 40%; IC50 [3]: 3000 nM
O=C(O)C[C@H]1CC[C@H](c2ccc(-c3ccc4oc(Nc5ccccc5)nc4c3)cc2)CC1			3840		
O=C(O)C[C@H]1CC[C@H](c2ccc(-c3ccc4nc(Nc5ccccc5)ncc4c3)cc2)CC1			> 10000		
O=C(O)C[C@H]1CC[C@H](c2ccc(-c3ccc4nc(C(=O)Nc5ccccc5)[nH]c4c3)cc2)CC1			> 5000		
O=C(O)C[C@H]1CC[C@H](c2ccc(-c3ccc4cc(C(=O)Nc5ccccc5)[nH]c4c3)cc2)CC1			1090		
O=C(O)C[C@H]1CC[C@H](c2ccc(-c3ccc4c(C(=O)Nc5ccccc5)c[nH]c4c3)cc2)CC1		23	284	1.3	
O=C(O)C[C@H]1CC[C@H](c2ccc(-c3ccc4c(c3)CCCN4C(=O)Nc3ccccc3)cc2)CC1		-15	84	79	
O=C(O)C[C@H]1CC[C@H](c2ccc(-c3ccc4c(c3)C(=O)CCN4C(=O)Nc3ccccc3)cc2)CC1	> 10000		1670		
O=C(O)C[C@H]1CC[C@H](c2ccc(-c3ccc4c(c3)NCCN4C(=O)Nc3ccccc3)cc2)CC1			4820		
CN1CCN(C(=O)Nc2ccccc2)c2ccc(-c3ccc([C@H]4CC[C@H](CC(=O)O)CC4)cc3)cc2C1	> 10000		> 10000		
O=C(O)C[C@H]1CC[C@H](c2ccc(-c3ccc4c(c3)CCN4C(=O)Nc3ccccc3)cc2)CC1		-13	69	17	Papp [8]: 17 ×10⁻⁶ cm/s; half-life [9]: 3 h; hepatocyte CLint [10]: 3 µL/min/1e6 cells; metabolised at 12 h [2]: 20%; bioavailability [11]: > 90%; hepatocyte CLint [12]: 13 µL/min/1e6 cells; fraction unbound [13]: 0.002; solubility [14]: 50 µM (≈ 22.7 µg/mL)
O=C(O)C[C@H]1CC[C@H](c2ccc(-c3ccc4c(c3)OCCN4C(=O)Nc3ccccc3)cc2)CC1	65	-52	40	58	Papp [8]: 44.8 ×10⁻⁶ cm/s; half-life [9]: 4 h; hepatocyte CLint [10]: 11 µL/min/1e6 cells; IC50 [1]: > 10000 nM; IC50 [3]: 9700 nM; fold induction at 30 µM (CYP1A1): 10; hepatocyte CLint [12]: 9 µL/min/1e6 cells; remaining at 144 h [15]: 80%; fraction unbound [13]: 0.002; solubility [14]: 100 µM (≈ 47.1 µg/mL)
O=C(O)C[C@H]1CC[C@H](c2ccc(-c3ccc4c(C(=O)Nc5ccccc5)cccc4c3)cc2)CC1		0	8		solubility [16]: 10 µM (≈ 4.64 µg/mL)
O=C(O)C[C@H]1CC[C@H](c2ccc(-c3ccc4c(C(=O)Nc5ccccc5)ccnc4c3)cc2)CC1	41	-85	23	5	Papp [8]: 54.2 ×10⁻⁶ cm/s; IC50 [17]: 4170 nM; solubility [14]: 50 µM (≈ 23.2 µg/mL)
Cc1cc(C(=O)NCCCCCc2ccccc2)c2ccc(-c3ccc([C@H]4CC[C@H](CC(=O)O)CC4)cc3)cc2n1			1.4	10	Activity (Mus musculus [18]): -58%
Cc1cc(C(=O)Nc2ccccc2)c2ccc(-c3ccc(OCC(C)(C)C(=O)O)nc3)cc2n1			69	34	IC50 [3]: 1550 nM; Activity (Mus musculus [18]): -91%
Cc1cc(C(=O)Nc2ccccc2)c2ccc(-c3ccc(OCC(C)(C)C(=O)O)[n+]([O-])c3)cc2n1	122		23		IC50 [3]: 13300 nM; Activity (Mus musculus [18]): -40%
